Assays:
[1] = Inhibition of HIV1 NL4-3 gp160 assessed as inhibition of interaction between gp120 and host CD4 receptor by cell-cell fusion assay; set-up: species or system Human immunodeficiency virus 1
[2] = system: Human immunodeficiency virus 1; test: Antiviral activity against Human immunodeficiency virus 1 NL4-3 infected HeLaP4 cells after 5 days by beta-galactosidase reporter assay; format: functional, organism-based; conditions: Human immunodeficiency virus 1, NL4-3, HeLaP4, 120 h
Outline: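 HeLa-P4 cells were premixed with NL4-3 virus and added at 10^5 cells/mL to wells containing diluted compound. Plates were incubated for 5 days at 37 °C in humidified 5% CO₂. Infection was quantified with a β-galactosidase reporter assay.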

[3] = Fraction of compound absorbed in rat at 1 mg/kg, iv and 1 mg/kg, po; format: ADME, organism-based; conditions: in vivo, read-out: Fabs
Rattus norvegicus [4] = test: Unbound volume of distribution in rat at 1 mg/kg, iv and 1 mg/kg, po; format: ADME, organism-based; conditions: in vivo
[5] = Half life in rat at 1 mg/kg, iv and 1 mg/kg, po; format: ADME, organism-based; conditions: in vivo
[6] = Bioavailability in rat at 1 mg/kg; format: ADME, organism-based; conditions: in vivo
[7] = Clearance in rat at 1 mg/kg, iv and 1 mg/kg, po; format: ADME, organism-based; conditions: in vivo
Rattus norvegicus [8] = test: Unbound clearance in rat at 1 mg/kg, iv and 1 mg/kg, po; format: ADME, organism-based; conditions: in vivo
[9] = system: Human immunodeficiency virus 1; test: Antiviral activity against Human immunodeficiency virus 1 isolate 04-116875_VL_279.69; format: functional
Outline: (§1)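 Testing against these strains was contracted out and used the PhenoSense phenotypic antiviral assay.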

[10] = system: Human immunodeficiency virus 1; test: Antiviral activity against Human immunodeficiency virus 1 isolate 04-116873_VL_754.51; format: functional; outline: as §1
[11] = system: Human immunodeficiency virus 1; test: Antiviral activity against Human immunodeficiency virus 1 isolate 04-116867_VL_837.51; format: functional; outline: as §1
[12] = system: Human immunodeficiency virus 1; test: Antiviral activity against Human immunodeficiency virus 1 JRCSF; format: functional, Human immunodeficiency virus type 1 (JRCSF ISOLATE); outline: as §1
[13] = system: Human immunodeficiency virus 1; test: Antiviral activity against Human immunodeficiency virus 1 isolate 04-116871_VL_781.69; format: functional; outline: as §1
[14] = system: Human immunodeficiency virus 1; test: Antiviral activity against Human immunodeficiency virus 1 isolate 04-116882_VL_624.75; format: functional; outline: as §1
[15] = system: Human immunodeficiency virus 1; test: Antiviral activity against Human immunodeficiency virus 1 isolate 04-116892_VL_534.93; format: functional; outline: as §1
[16] = system: Human immunodeficiency virus 1; test: Antiviral activity against Human immunodeficiency virus 1 isolate 04-116885_VL_530.54; format: functional; outline: as §1
[17] = system: Human immunodeficiency virus 1; test: Antiviral activity against Human immunodeficiency virus 1 isolate 04-116869_VL_833.52; format: functional; outline: as §1
[18] = system: Human immunodeficiency virus 1; test: Antiviral activity against Human immunodeficiency virus 1 isolate 04-116886_VL_578.66; format: functional; outline: as §1
[19] = system: Human immunodeficiency virus 1; test: Antiviral activity against Human immunodeficiency virus 1 isolate 04-116868_VL_518.14; format: functional; outline: as §1
[20] = system: Human immunodeficiency virus 1; test: Antiviral activity against Human immunodeficiency virus 1 isolate 04-116870_VL_181.51; format: functional; outline: as §1
[21] = system: Human immunodeficiency virus 1; test: Antiviral activity against Human immunodeficiency virus 1 isolate 04-116881_VL_338.52; format: functional; outline: as §1
[22] = system: Human immunodeficiency virus 1; test: Antiviral activity against Human immunodeficiency virus 1 isolate 04-116880_VL_696.65; format: functional; outline: as §1
[23] = system: Human immunodeficiency virus 1; test: Antiviral activity against Human immunodeficiency virus 1 isolate 04-116883_VL_432.63; format: functional; outline: as §1
[24] = system: Human immunodeficiency virus 1; test: Antiviral activity against Human immunodeficiency virus 1 isolate 04-116874_VL_560.34; format: functional; outline: as §1
[25] = system: Human immunodeficiency virus 1; test: Antiviral activity against Human immunodeficiency virus 1 isolate 04-116878_VL_241.32; format: functional; outline: as §1
[26] = system: Human immunodeficiency virus 1; test: Antiviral activity against Human immunodeficiency virus 1 isolate 04-116890_VL_781.45; format: functional; outline: as §1
[27] = system: Human immunodeficiency virus 1; test: Antiviral activity against Human immunodeficiency virus 1 isolate 04-116893_VL_193.95; format: functional; outline: as §1
[28] = system: Human immunodeficiency virus 1; test: Antiviral activity against Human immunodeficiency virus 1 isolate 04-116872_VL_186.32; format: functional; outline: as §1
[29] = system: Human immunodeficiency virus 1; test: Antiviral activity against Human immunodeficiency virus 1 isolate 04-116884_VL_328.45; format: functional; outline: as §1
[30] = system: Human immunodeficiency virus 1; test: Antiviral activity against Human immunodeficiency virus 1 isolate 04-116879_VL_988.03; format: functional; outline: as §1
[31] = system: Human immunodeficiency virus 1; test: Antiviral activity against Human immunodeficiency virus 1 isolate 04-116888_VL_113.66; format: functional; outline: as §1
[32] = system: Human immunodeficiency virus 1; test: Antiviral activity against Human immunodeficiency virus 1 HXB2; format: functional; outline: as §1
[33] = system: Human immunodeficiency virus 1; test: Antiviral activity against Human immunodeficiency virus 1 isolate 04-116877_VL_938.28; format: functional; outline: as §1
[34] = system: Human immunodeficiency virus 1; test: Antiviral activity against Human immunodeficiency virus 1 isolate 04-116889_VL_440.85; format: functional; outline: as §1
[35] = system: Human immunodeficiency virus 1; test: Antiviral activity against Human immunodeficiency virus 1 isolate 04-116876_VL_969.72; format: functional; outline: as §1
[36] = Metabolic stability in human liver microsomes assessed as half life; format: ADME, Microsome

## CNC(=O)c1ccc(O[C@@H](C)C(=O)N2CCN(C(=O)c3ccccc3)C[C@H]2C)c2c(C)n[nH]c12
[1]
  IC50: > 10 µM

## CC(Oc1cccc2nccnc12)C(=O)N1CCN(C(=O)c2ccccc2)C[C@H]1C (some centres not stated)
[1]
  IC50: 0.493 µM

## CC(Oc1cccc2ccncc12)C(=O)N1CCN(C(=O)c2ccccc2)C[C@H]1C (some centres not stated)
[2]
  IC50: 2.04 µM
[1]
  IC50: 0.575 µM

## CNC(=O)c1cc(OC)c(O[C@@H](C)C(=O)N2CCN(c3nccc4[nH]ncc34)C[C@H]2C)cn1
[2]
  IC50: 0.006 µM
[1]
  IC50: 0.024 µM

## CNC(=O)c1nccc2c(O[C@@H](C)C(=O)N3CCN(C(=O)c4ccccc4)C[C@H]3C)cccc12
[3]
  Fa: 55%
Rattus norvegicus [4]
  Vdu: 3.5 L/kg
[2]
  IC50: 0.0015 µM
[5]
  half-life: 30 min
[6]
  bioavailability: 45%
[7]
  clearance: 2.46 L/h/kg
[1]
  IC50: 0.021 µM
Rattus norvegicus [8]
  CL free: 5.4 L/h/kg

## CNC(=O)c1cc(OC)c(O[C@@H](C)C(=O)N2CCN(C(=O)c3ccccc3)C[C@H]2C)cn1
[3]
  Fa: 100%
[9]
  IC90: 0.213 µM
[10]
  IC90: 0.021 µM
Rattus norvegicus [4]
  Vdu: 2.2 L/kg
[11]
  IC90: 0.383 µM
[12]
  IC90: 0.004 µM
[13]
  IC90: 0.009 µM
[14]
  IC90: 0.106 µM
[15]
  IC90: > 2.22 µM
[16]
  IC90: 0.178 µM
[17]
  IC90: 0.122 µM
[18]
  IC90: > 2.22 µM
[19]
  IC90: 0.026 µM
[20]
  IC90: 0.044 µM
[21]
  IC90: 0.299 µM
[22]
  IC90: > 2.22 µM
[23]
  IC90: > 2.22 µM
[1]
  IC50: 0.014 µM
[24]
  IC90: 0.071 µM
[25]
  IC90: > 2.22 µM
[26]
  IC90: 0.17 µM
[27]
  IC90: 0.354 µM
[28]
  IC90: > 2.22 µM
[29]
  IC90: 0.009 µM
[30]
  IC90: 0.242 µM
[31]
  IC90: > 2.22 µM
[32]
  IC90: 0.013 µM
[33]
  IC90: 0.021 µM
[34]
  IC90: 0.056 µM
[35]
  IC90: 0.436 µM

## CC(Oc1cccc2ncccc12)C(=O)N1CCN(C(=O)c2ccccc2)C[C@H]1C (some centres not stated)
[2]
  IC50: 0.271 µM
[1]
  IC50: 0.099 µM

## CC(Oc1cccc2c(=O)[nH]ccc12)C(=O)N1CCN(C(=O)c2ccccc2)C[C@H]1C (some centres not stated)
[2]
  IC50: 1.05 µM
[1]
  IC50: 0.068 µM

## CNC(=O)c1cc(OC)c(O[C@@H](C)C(=O)N2CCN(c3nccc4ccccc34)C[C@H]2C)cn1
[3]
  Fa: 100%
[9]
  IC90: 0.014 µM
[10]
  IC90: 0.0013 µM
Rattus norvegicus [4]
  Vdu: 9.4 L/kg
[11]
  IC90: 0.04 µM
[12]
  IC90: 0.0003 µM
[13]
  IC90: 0.0005 µM
[14]
  IC90: 0.003 µM
[15]
  IC90: 0.199 µM
[16]
  IC90: 0.008 µM
[17]
  IC90: 0.024 µM
[2]
  IC50: 0.00012 µM
[5]
  half-life: 30 min
[18]
  IC90: 0.12 µM
[19]
  IC90: 0.001 µM
[20]
  IC90: 0.006 µM
[21]
  IC90: 0.201 µM
[22]
  IC90: 0.276 µM
[6]
  bioavailability: 21%
[23]
  IC90: > 0.666 µM
[7]
  clearance: 2.88 L/h/kg
[1]
  IC50: 0.00029 µM
[24]
  IC90: 0.005 µM
[25]
  IC90: 0.23 µM
[26]
  IC90: 0.144 µM
[27]
  IC90: 0.023 µM
[28]
  IC90: 0.036 µM
[29]
  IC90: 0.0008 µM
[30]
  IC90: 0.008 µM
[31]
  IC90: 0.324 µM
[32]
  IC90: 0.0014 µM
[36]
  half-life: 4 min
[33]
  IC90: 0.002 µM
[34]
  IC90: 0.005 µM
Rattus norvegicus [8]
  CL free: 11.9 L/h/kg
[35]
  IC90: 0.037 µM

## CNC(=O)c1ccc(O[C@@H](C)C(=O)N2CCN(C(=O)c3ccccc3)C[C@H]2C)c2cccnc12
[1]
  IC50: 1.26 µM

## C[C@H](Oc1cccc2nc(N(C)C)ccc12)C(=O)N1CCN(C(=O)c2ccccc2)C[C@H]1C
[1]
  IC50: 3.2 µM

## CC(Oc1ccnc2ccccc12)C(=O)N1CCN(C(=O)c2ccccc2)C[C@H]1C (some centres not stated)
[1]
  IC50: 7.43 µM

## CNc1nccc2c(O[C@@H](C)C(=O)N3CCN(C(=O)c4ccccc4)C[C@H]3C)cccc12
[1]
  IC50: 0.061 µM

## CC(Oc1cccc2cnccc12)C(=O)N1CCN(C(=O)c2ccccc2)C[C@H]1C (some centres not stated)
[2]
  IC50: 0.492 µM
[1]
  IC50: 0.103 µM

## Cc1nc2c(OC(C)C(=O)N3CCN(C(=O)c4ccccc4)C[C@H]3C)cccc2o1 (some centres not stated)
[1]
  IC50: 2.04 µM

## CNC(=O)c1cc(OC)c(O[C@@H](C)C(=O)N2CCN(c3nccn3CC3CC3)C[C@H]2C)cn1
[1]
  IC50: 1.9 µM
